In ChEMBL document CHEMBL1687926, “14-Aminocamptothecins: their synthesis, preclinical activity, and potential use for cancer treatment” (J Med Chem, 2011):
“And” between values parts separate entries of the source, which are not always exact repeats. Equal entries are not always repeated.

Legend:
[1] = test system: NCI-H460; assay: Cytotoxicity against human H460 cells after 72 hrs by alamar blue assay; assay type: functional, cell-based; details: Homo sapiens, NCI-H460, 72 h
In short: (§1)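 Cells seeded at 4 × 10³ per well and grown 24 h. Compounds dissolved in DMSO and diluted in medium to final concentrations, then incubated 72 h at 37 °C, 5% CO₂. Viable cells read by AlamarBlue; IC₅₀ taken as the concentration giving 50% growth inhibition.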

[2] = Cytotoxicity against human MES-SA/Dx5 cells overexpressing MDR1 after 72 hrs by alamar blue assay; assay type: functional, cell-based; details: MES-SA/Dx5, 72 h; in short: as §1
[3] = test system: H69AR; assay: Cytotoxicity against human H69AR cells overexpressing MRP1 after 72 hrs by alamar blue assay
[4] = test system: LNCaP; assay: Cytotoxicity against human LNCAP cells after 72 hrs by alamar blue assay; assay type: functional, cell-based; in short: as §1
[5] = Resistance ratio of IC50 for human H69AR cells overexpressing MRP1 after 72 hrs s to IC50 for human H69 cells after 72 hrs
[6] = test system: NCI-H460; assay: Ratio IC50 for human H460 cells after 72 hrs in presence of 40 mg/ml HSA to IC50 for human H460 cells after 72 hrs; assay type: functional
In short: (§2)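 H460 cells seeded at 4 × 10³ per well and grown 24 h. Compounds then cocultured with cells for 72 h at 37 °C, with or without 40 mg/mL human serum albumin. Viability read by AlamarBlue; IC₅₀ = 50% growth inhibition. Ratio compares the IC₅₀ with HSA to the IC₅₀ without.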

[7] = Ratio of IC90 for mouse bone marrow cell to IC90 for human bone marrow cell; assay type: ADME, cell-based; details: bone marrow cells
In short: (§3)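 CFU-GM colony assay in triplicate at 2 × 10⁴ cells per culture, using thawed normal human bone marrow or fresh mouse femoral marrow. Colonies were scored after 16-18 days. The IC50 or IC90 from each species gave the mouse/human ratio.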

[8] = test system: SK-MEL-2; assay: Cytotoxicity against human SK-MEL-2 cells after 72 hrs by alamar blue assay; assay type: functional, cell-based; details: SK-MEL-2, 72 h; in short: as §1
[9] = test system: NCI-H69; assay: Cytotoxicity against human H69 cells after 72 hrs by alamar blue assay; assay type: functional, cell-based; details: NCI-H69, 72 h; in short: as §1
[10] = test system: A-375; assay: Cytotoxicity against human A375 cells after 72 hrs by alamar blue assay; assay type: functional, cell-based; details: A-375, 72 h; in short: as §1
[11] = Cytotoxicity against human bone marrow cell by CFU-GM assay; assay type: cell-based; details: for IC50: Homo sapiens, Bone marrow cell; for IC90: human, bone marrow cells
[12] = test system: PC-3; assay: Cytotoxicity against human PC3 cells after 72 hrs by alamar blue assay; assay type: functional, cell-based; details: PC-3, 72 h; in short: as §1
[13] = test system: HT-29; assay: Cytotoxicity against human HT-29 cells after 72 hrs by alamar blue assay; assay type: functional, cell-based; details: HT-29, 72 h; in short: as §1
[14] = Resistance ratio of IC50 for human MES-SA/Dx5 cells overexpressing MDR1 after 72 hrs to IC50 for human MESSA cells after 72 hrs; assay type: functional
In short: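 Cytotoxicity compared in MDR1-overexpressing lines and their parental wild-type lines. 72 h exposure at 37 °C, viability by AlamarBlue, IC₅₀ at 50% growth inhibition. Resistance ratio = IC₅₀ in overexpressing line / IC₅₀ in parental line.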

[15] = test system: NCI-H460; assay: Cytotoxicity against human H460 cells after 72 hrs by alamar blue assay in presence of 40 mg/ml HSA; assay type: functional, cell-based; details: NCI-H460, 72 h; in short: as §2
[16] = Ratio of IC50 for mouse bone marrow cell to IC50 for human bone marrow cell; assay type: cell-based; details: bone marrow cells; in short: as §3
[17] = Cytotoxicity against human MESSA cells after 72 hrs by alamar blue assay; assay type: functional, cell-based; details: MES-SA; in short: as §1
[18] = test system: Malme-3M; assay: Cytotoxicity against human MALME-3M cells after 72 hrs by alamar blue assay; assay type: functional, cell-based; in short: as §1
[19] = test system: DU-145; assay: Cytotoxicity against human DU145 cells after 72 hrs by alamar blue assay; assay type: functional, cell-based; details: DU-145, 72 h; in short: as §1
[20] = test system: IGROV-1; assay: Cytotoxicity against human IGROV1 cells after 72 hrs by alamar blue assay; assay type: functional, cell-based; details: IGROV-1, 72 h; in short: as §1
[21] = Cytotoxicity against mouse bone marrow cell by CFU-GM assay; assay type: cell-based
In short: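 CFU-GM colony assay on normal human bone marrow (thawed) or mouse femoral marrow (freshly extracted). Human colonies scored after 16-18 days. IC₅₀ taken from triplicate assays.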

[22] = test system: Mus musculus; assay: Toxicity in nu/nu mouse assessed as body weight loss at 2 mg/kg, po QD for 5 days followed by 2 days without treatment for 2 weeks; assay type: organism-based; set-up: dose 2 mg/kg, route oral; details: in vivo
In short: (§4)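 Nude mice (nu/nu), females, or males for the prostate model, 4-6 weeks old, implanted sc in the flank with tumor cells (H460 at 1 × 10⁶). Groups of 10 were randomized at 100-150 mm³. Dosing was oral gavage in 5% DMSO/5% Tween 80/1% CMC in water, QD 5 days on/2 off per cycle, for 2 cycles (H460, PC-3) or 4 cycles (HT29). Tumor volume (length × width²/2) and body weight were measured twice weekly.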

[23] = test system: Mus musculus; assay: Toxicity in nu/nu mouse assessed as body weight loss at 2 mg/kg, po QD for 5 days followed by 4 days without treatment for 2 weeks; assay type: organism-based; set-up: dose 2 mg/kg, route oral; details: in vivo
[24] = test system: NCI-H460; assay: Antitumor activity against human H460 cells xenografted in nu/nu mouse assessed as tumor growth inhibition at 2 mg/kg, po QD for 5 days followed by 2days without treatment for 2 weeks; assay type: functional; set-up: scale not given: the % may be the effect or the level left; in short: as §4
[25] = test system: HT-29; assay: Antitumor activity against human HT-29 cells xenografted in nu/nu mouse assessed as tumor growth delay at 2 mg/kg, po QD for 5 days
[26] = test system: HT-29; assay: Antitumor activity against human HT-29 cells xenografted in nu/nu mouse assessed as tumor growth inhibition at 2 mg/kg, po QD for 5 days; set-up: scale not given: the % may be the effect or the level left
[27] = test system: PC-3; assay: Antitumor activity against human PC3 cells xenografted in nu/nu mouse assessed as tumor growth inhibition at 2 mg/kg, po QD for 5 days followed by 2days without treatment for 2 weeks; assay type: functional; set-up: scale not given: the % may be the effect or the level left; in short: as §4
[28] = test system: NCI-H460; assay: Antitumor activity against human H460 cells xenografted in nu/nu mouse assessed as tumor growth delay at 2 mg/kg, po QD for 5 days followed by 2days without treatment for 2 weeks; assay type: functional; in short: as §4
[29] = test system: PC-3; assay: Antitumor activity against human PC3 cells xenografted in nu/nu mouse assessed as tumor growth delay at 2 mg/kg, po QD for 5 days followed by 2days without treatment for 2 weeks; assay type: functional; in short: as §4

Question: For `CCc1c2c(nc3ccccc13)-c1c3c(c(CO)c(=O)n1C2)[C@@](O)(CC)C(=O)N3`, which IC50 [1] is on record?
Answer: Its IC50 is > 10000 nM.

Question: With `CCc1c2c(nc3ccc(OC(=O)N4CCC(N5CCCCC5)CC4)cc13)-c1cc3c(c(=O)n1C2)COC(=O)[C@]3(O)CC` [IRINOTECAN] as the compound, how does the IC50 [2] read?
Answer: Its IC50 is 22 nM.

Question: And the IC50 [3]?
Answer: Its IC50 is 250 nM.

Question: What about the IC50 [4] of the same compound?
Answer: Its IC50 is 9 nM.

Question: What about the Ratio [5] of the same compound?
Answer: Its Ratio is 11.

Question: What about the Ratio [6] of the same compound?
Answer: Its Ratio is 2.

Question: And the selectivity ratio [7]?
Answer: Its selectivity ratio is 100.

Question: What about the IC50 [8] of the same compound?
Answer: The IC50 was 100 nM.

Question: What about the IC50 [9] of the same compound?
Answer: The IC50 was 22 nM.

Question: What about the IC50 [10] of the same compound?
Answer: The IC50 was 4 nM.

Question: What about the IC50 [11] of the same compound?
Answer: Its IC50 is 1 nM.

Question: And the IC90 [11]?
Answer: Its IC90 is 8 nM.

Question: And the IC50 [12]?
Answer: Its IC50 is 4 nM.

Question: What about the IC50 [13] of the same compound?
Answer: The IC50 was 220 nM.

Question: What about the Ratio [14] of the same compound?
Answer: The Ratio was 2.

Question: What about the IC50 [15] of the same compound?
Answer: Its IC50 is 27 nM.

Question: What about the selectivity ratio [16] of the same compound?
Answer: The selectivity ratio was 85.

Question: And the IC50 [17]?
Answer: The IC50 was 10 nM.

Question: And the IC50 [18]?
Answer: Its IC50 is 200 nM.

Question: What about the IC50 [19] of the same compound?
Answer: Its IC50 is 200 nM.

Question: What about the IC50 [20] of the same compound?
Answer: Its IC50 is 30 nM.

Question: And the IC50 [21]?
Answer: Its IC50 is 110 nM.

Question: What about the IC50 [1] of the same compound?
Answer: Its IC50 is 15 nM.

Question: Which IC50 [2] does the source give for `CC[C@@]1(O)C(=O)OCc2c1cc1n(c2=O)Cc2cc3c(CN(C)C)c(O)ccc3nc2-1` [TOPOTECAN] here?
Answer: Its IC50 is 33 nM.

Question: And the IC50 [3]?
Answer: Its IC50 is > 300 nM.

Question: And the IC50 [4]?
Answer: The IC50 was 9 nM.

Question: What about the Ratio [5] of the same compound?
Answer: Its Ratio is >47.

Question: What about the Activity [22] of the same compound?
Answer: The Activity was 9%.

Question: What about the Ratio [6] of the same compound?
Answer: Its Ratio is 2.

Question: And the Activity [23]?
Answer: The Activity was 0% and 1%.

Question: And the selectivity ratio [7]?
Answer: The selectivity ratio was 14.

Question: And the Activity [24]?
Answer: The Activity was 46%.

Question: What about the IC50 [8] of the same compound?
Answer: The IC50 was 140 nM.

Question: And the Time [25]?
Answer: The Time was 16 days.

Question: And the IC50 [9]?
Answer: The IC50 was 6 nM.

Question: And the Activity [26]?
Answer: Its Activity is 70%.

Question: What about the IC50 [10] of the same compound?
Answer: Its IC50 is 13 nM.

Question: What about the IC50 [11] of the same compound?
Answer: Its IC50 is 8 nM.

Question: What about the IC90 [11] of the same compound?
Answer: The IC90 was 50 nM.

Question: And the IC50 [12]?
Answer: The IC50 was 45 nM.

Question: What about the IC50 [13] of the same compound?
Answer: The IC50 was > 1000 nM.

Question: What about the Ratio [14] of the same compound?
Answer: The Ratio was 8.

Question: What about the IC50 [15] of the same compound?
Answer: Its IC50 is 110 nM.

Question: What about the Activity [27] of the same compound?
Answer: Its Activity is 79%.

Question: What about the selectivity ratio [16] of the same compound?
Answer: Its selectivity ratio is 16.

Question: And the IC50 [17]?
Answer: Its IC50 is 4 nM.

Question: And the Time [28]?
Answer: The Time was 5 days.

Question: And the IC50 [18]?
Answer: Its IC50 is 1000 nM.

Question: What about the IC50 [19] of the same compound?
Answer: Its IC50 is 1000 nM.

Question: What about the IC50 [20] of the same compound?
Answer: The IC50 was 160 nM.

Question: What about the Time [29] of the same compound?
Answer: The Time was 21 days.

Question: And the IC50 [21]?
Answer: The IC50 was 130 nM.

Question: And the IC50 [1]?
Answer: Its IC50 is 45 nM.

Question: What does the source list for `CC[C@@]1(O)C(=O)OCc2c1cc1n(c2=O)Cc2cc3ccccc3nc2-1` [CAMPTOTHECIN]?
Answer: IC50 [2]: 52 nM; IC50 [3]: > 300 nM; Ratio [5]: >250; Ratio [6]: >77; IC50 [9]: 1 nM; IC50 [12]: 12 nM; IC50 [13]: 260 nM; Ratio [14]: 1; IC50 [15]: > 1000 nM; IC50 [17]: 57 nM; IC50 [1]: 13 nM

Question: Which IC50 [1] does the source give for `CCc1c2c(nc3ccccc13)-c1c([N+](=O)[O-])c3c(c(=O)n1C2)COC(=O)[C@]3(O)CC` here?
Answer: Its IC50 is 4600 nM.
